{"source": "paper PMC4241170", "about": "(ACS Chemical Biology, 2014)", "key": {"E. coli DH5α": {"test_system": "E. coli DH5α", "assay": "Growth of E. coli at elevated temperature", "format": "cell-based", "conditions": "6 h at 43 °C, 30 μM in Figure 1E", "outline": "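E. coli DH5α grown with varying concentrations of test compound for 6 h at 43 °C, with a DMSO vehicle control; one comparison used 30 μM. Growth measured in four independent experiments, with s.d. error bars.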"}, "mammalian tumor cells": {"test_system": "mammalian tumor cells", "assay": "Viability of mammalian tumor cells", "format": "cell-based", "conditions": "TPP moiety alone, Figure 1C", "outline": "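Human A875 melanoma cells and nontransformed human IMR90 fibroblasts treated for 24 h alongside a DMSO vehicle control. Results are representative of four independent experiments.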"}, "HSP70 (aa 386-616)": {"target": "HSP70 (aa 386-616) (Homo sapiens, UniProt P0DMV8)", "sequence (P0DMV8 386-616)": "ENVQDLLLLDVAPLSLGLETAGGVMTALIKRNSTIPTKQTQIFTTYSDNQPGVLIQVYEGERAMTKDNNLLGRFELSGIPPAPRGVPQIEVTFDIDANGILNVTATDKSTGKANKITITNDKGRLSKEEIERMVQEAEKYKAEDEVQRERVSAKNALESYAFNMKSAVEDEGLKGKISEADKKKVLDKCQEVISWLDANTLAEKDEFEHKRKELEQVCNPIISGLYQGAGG", "assay": "ITC, C-terminal domain of HSP70", "format": "binding", "conditions": "Figure 2J", "outline": "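Recombinant HSP70 C-terminal fragment (aa 386–616) titrated against test compound by isothermal titration calorimetry. Kd reported as average and standard deviation of three independent experiments.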"}, "DnaK (aa 389-607)": {"target": "DnaK (aa 389-607) (Escherichia coli, UniProt P0A6Y8)", "sequence (P0A6Y8 389-607)": "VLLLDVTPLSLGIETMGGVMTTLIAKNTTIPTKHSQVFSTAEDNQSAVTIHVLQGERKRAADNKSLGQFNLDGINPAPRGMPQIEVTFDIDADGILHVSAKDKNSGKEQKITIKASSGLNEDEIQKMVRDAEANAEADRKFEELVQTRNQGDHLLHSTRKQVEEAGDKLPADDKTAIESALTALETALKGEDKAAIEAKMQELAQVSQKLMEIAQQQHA", "assay": "ITC, DnaK SBD", "format": "binding, E. coli", "conditions": "data not shown"}, "GRP78 (BiP)": {"test_system": "GRP78 (BiP)", "conditions": "ref [5],[19]; cited from earlier work"}, "GRP75": {"test_system": "GRP75", "conditions": "ref [5],[19]; cited from earlier work"}, "[1]": {"test_system": "nucleotide-free HSP70 protein", "assay": "ITC, nucleotide-free HSP70", "format": "binding, human", "conditions": "compared with ADP-bound form; 42 °C"}, "HSP70": {"test_system": "HSP70", "assay": "ITC, HSP70 presaturated with PET-16, interaction with PES", "format": "binding, human", "conditions": "data not shown"}}, "data": [{"compound": "triphenylphosphine (TPP) bromide", "values": [{"measurement": "effect on growth of E. coli", "setting": "E. coli DH5α", "result": "did not detect an effect"}, {"measurement": "effect on viability of mammalian tumor cells", "setting": "mammalian tumor cells", "result": "little discernible effect"}, {"measurement": "binding to HSP70 SBD (ITC)", "setting": "HSP70 (aa 386-616)", "result": "does not bind"}, {"measurement": "binding to DnaK SBD (ITC)", "setting": "DnaK (aa 389-607)", "result": "does not bind"}]}, {"compound": "NS(=O)(=O)C#Cc1ccccc1", "note": "[PES, 2-phenylethynesulfonamide]", "values": [{"measurement": "interaction with GRP78 (BiP)", "setting": "GRP78 (BiP)", "result": "do not interact"}, {"measurement": "interaction with GRP75", "setting": "GRP75", "result": "do not interact"}, {"measurement": "interaction with nucleotide-free HSP70 (ITC)", "setting": "[1]", "result": "comparable affinity"}, {"measurement": "interaction of HSP70 with PES after presaturation with PET-16", "setting": "HSP70", "result": "impairs the interaction"}]}]}
